From publication PMC12130796 (Clinical Cancer Research, 2025)
Like-named read-outs stand apart in the source and are kept apart here.

How the values were obtained:
[1] = test system: OATP1B2; conditions: via inhibition of OATP1B2 in dorsal root ganglia cells; cited from earlier work
[2] = test system: AOGCT KGN cells; conditions: read-out: EC50, inhibition of proliferation; KGN cells in vitro; cited from earlier work
[3] = Plasma pharmacokinetics of nilotinib in the combination; assay type: in vivo; conditions: human, oral, Mean nilotinib AUC(0–24hours)
[4] = test system: CYP2C8; conditions: cited from earlier work
[5] = Plasma pharmacokinetics of paclitaxel and metabolites; assay type: in vivo, human
[6] = cited from earlier work
[7] = test system: serine 10-phosphorylated histone H3 (pHH3); assay: pHH3 quantitative immunofluorescence; assay type: in vivo, human; conditions: C1D2 biopsies (after paclitaxel alone) relative to baseline, P = 0.0031
Outline: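 Adult patients with solid tumours received IV test taxane on days 1, 8 and 15 of 28-day cycles, with oral kinase inhibitor started C1D3 during dose expansion. 18-gauge core biopsies were taken at baseline, C1D2 and C1D28, snap-frozen, thawed in neutral buffered formalin, paraffin-embedded and cut at 5 micron for quantitative IFA. Per-patient means were compared by unpaired t test assuming unequal variances.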

[8] = test system: patients with relapsed ovarian sex cord–stromal tumors; conditions: weekly paclitaxel monotherapy, phase 2 arm, 32 patients (84% AOGCT); cited from earlier work
[9] = test system: E-cadherin, vimentin; assay: EMT immunofluorescence assay in tumor biopsies, log10; assay type: in vivo, human; conditions: single-agent paclitaxel, C1D2 biopsies
[10] = test system: patients with AOGCT; conditions: case report, one patient with AOGCT, cited from earlier work

## Cc1cn(-c2cc(NC(=O)c3ccc(C)c(Nc4nccc(-c5cccnc5)n4)c3)cc(C(F)(F)F)c2)cn1 [nilotinib]
[1]
  Effect on paclitaxel-induced peripheral neuropathy: attenuates paclitaxel-induced peripheral neuropathy
[2]
  EC50: 13.1 µM
[3]; day 8, DL2 (300 mg nilotinib twice daily, 80 mg/m^2 paclitaxel)
  AUC(0-t): 51.2 µM·h
[3]; day 8, DL3 (400 mg nilotinib twice daily, 80 mg/m^2 paclitaxel)
  AUC(0-t): 90.4 µM·h
[4]
  Effect on CYP2C8-mediated 6α-hydroxypaclitaxel formation: inhibits
[5]; day 8 vs day 1, DL2 vs DL3
  Effect of nilotinib coadministration on plasma paclitaxel exposures: does not modulate plasma paclitaxel exposures
[6]; nilotinib monotherapy
  Published mean AUC(0–24hours): 3,848 ± 1,116 μmol/L × minutes
[6]; read-out: Clinical Cmax, 300 mg twice-daily dosing
  Cmax: ~2000 nM

## CC(=O)O[C@H]1C(=O)[C@@]2(C)[C@H]([C@H](OC(=O)c3ccccc3)[C@]3(O)C[C@H](OC(=O)[C@H](O)[C@@H](NC(=O)c4ccccc4)c4ccccc4)C(C)=C1C3(C)C)[C@]1(OC(C)=O)CO[C@@H]1C[C@@H]2O [paclitaxel]
[7]
  Change in mitotic arrest marker pHH3: significant increase
[8]
  Progression-free survival: 14.7 months
[5]; across the two doses tested (60 and 80 mg/m^2)
  Dose proportionality of plasma concentrations: dose-proportional
[9]
  Change in tumor EMT phenotype: no obvious biologically relevant changes in EMT phenotype

## Cc1ccc(NC(=O)c2ccc(CN3CCN(C)CC3)cc2)cc1Nc1nccc(-c2cccnc2)n1 [Imatinib]
[10]; ref 36
  Duration of stable disease: over 16 months
[10]; ref 37
  Duration of stable disease: 12 months
